Screening results deposited in PubChem by several laboratories.
Shown are actives, neighbours in structure and some others; about 1.4% of the full set was active somewhere.
TNAP act hiacc: increases human TNAP activity under high phosphate acceptor concentration; P05186; purified TNAP, CDP-star luminescence, 1 M DEA, 30 min; hits give high values; 0 = EDTA background, 1 = DMSO-only activity; activation factor at 20 µM; 200,000 tested, under 10 active; AID 1136;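 active = activation factor at least 2 at 20 µM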
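Test system – human TNAP · Doses – 20 µM single point · Incubation – 30 min, room temperature · Signal – luminescent substrate turnover signal · Read-out basis – activation factor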
CHT allo act: allosterically activates the human high affinity choline transporter | B-score at 10 µM | actives 0.49% (n = 310,000) | CHT-expressing cells, membrane potential dye, choline EC20; hits give high values; LV-AA mutant CHT in HEK293 cells;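 active = initial fluorescence not abnormally high and integrated response B-score, plate-corrected, over 3 SD above library mean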
TNAP inh hi DEA: inhibitors of human TNAP at high phosphate acceptor concentration. purified TNAP, CDP-star luminescence, 1 M DEA. inhibition, % at 20 µM. actives 0.03% (n = 200,000). AID 1135;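 active = over 50% inhibition of tissue-nonspecific alkaline phosphatase at 20 µM in the single-dose screen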
ABCB6 inh MLPCN: human ABCB6 transporter inhibition. Q9NP58. K562-ABCB6 porphyrin accumulation, flow cytometry, 1 h; hits give low values. fluorescence ratio to DMSO, % at 10 µM. actives 0.19% (n = 360,000);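 active = fluorescence ratio to DMSO below 75%, the collection mean minus 3 SD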;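 also: signal is porphyrin accumulated inside mitochondria; lower ratio means ABCB6 inhibition with less porphyrin fluorescence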
Target sequence (Q9NP58 whole entry, looked up): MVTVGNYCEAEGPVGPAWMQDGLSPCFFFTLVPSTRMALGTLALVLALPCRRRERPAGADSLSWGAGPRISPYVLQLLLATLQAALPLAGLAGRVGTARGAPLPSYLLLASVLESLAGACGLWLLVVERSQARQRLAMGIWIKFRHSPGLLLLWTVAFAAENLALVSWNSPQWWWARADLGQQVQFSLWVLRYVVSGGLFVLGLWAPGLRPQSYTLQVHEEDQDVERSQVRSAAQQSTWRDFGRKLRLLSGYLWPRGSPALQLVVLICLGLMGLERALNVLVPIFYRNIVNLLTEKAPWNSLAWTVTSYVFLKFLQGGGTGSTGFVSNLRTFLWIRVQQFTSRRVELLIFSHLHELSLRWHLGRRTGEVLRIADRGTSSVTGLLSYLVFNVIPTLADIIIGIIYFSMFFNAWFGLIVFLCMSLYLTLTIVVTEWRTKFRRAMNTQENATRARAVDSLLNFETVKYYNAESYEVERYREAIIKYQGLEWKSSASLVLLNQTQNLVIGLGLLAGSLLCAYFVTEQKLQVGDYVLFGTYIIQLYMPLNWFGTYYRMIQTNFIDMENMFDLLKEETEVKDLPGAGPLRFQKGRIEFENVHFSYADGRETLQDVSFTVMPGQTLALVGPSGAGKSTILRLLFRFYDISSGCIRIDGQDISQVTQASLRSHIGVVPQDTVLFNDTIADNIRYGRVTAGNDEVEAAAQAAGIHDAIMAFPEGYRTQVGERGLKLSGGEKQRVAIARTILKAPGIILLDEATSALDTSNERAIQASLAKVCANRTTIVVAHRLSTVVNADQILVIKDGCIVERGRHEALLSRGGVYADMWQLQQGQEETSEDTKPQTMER
CHT inh: inhibitors of human choline transporter CHT. Q9GZV3. CHT-expressing cells, membrane potential dye, choline response; hits give low values. B-score at 10 µM. actives 0.86% (n = 310,000). AID 488975;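 active = B-score over 3 SD under the library average, and starting fluorescence ratio not unusually high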;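 also: choline stimulus applied at its EC90 after an EC20 pre-addition; B-score computed on integrated fluorescence ratio after choline addition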
TNAP inh no acc: blocks human TNAP activity with no phosphate acceptor present; P05186; purified TNAP, CDP-star luminescence, 30 min; inhibition, % at 20 µM; actives 0.26% (n = 200,000);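 active = tissue-nonspecific alkaline phosphatase inhibition above about 50% at 20 µM in the single-dose screen, limit read from the data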
CHT inh conf: confirmation of human choline transporter CHT inhibitors; actives 70% (n = 2,400); shares compounds with CHT inh; CHT activity remaining % of control (hits give low values), % at 10 µM; AID 493221; CHT-expressing cells, choline membrane potential dye; LV-to-AA substituted CHT, HEK293 cells;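 active = choline transporter activity left, mean of duplicates at 10 µM, below buffer-only control mean minus 3 SD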;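 also: depolarization triggered by choline at its EC90 following an EC20 pre-addition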
HEK293 CHT ctr: counter-screen for CHT inhibitors: effect in parental HEK293 cells | shares compounds with CHT inh | membrane potential dye, choline response; active = decrease or increase beyond buffer ±3SD | membrane potential ratio readout (active if shifted either direction beyond buffer ±3SD; no single direction) at 10 µM | actives 4% (n = 2,400) | AID 493222;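 also: parental cells lack the transporter so any hit is non-specific; ratio is peak minus trough fluorescence over baseline after EC90 choline challenge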
A number is an active result; - = inactive; . = not tested or not shown.

SMILES	TNAP act hiacc	CHT allo act	TNAP inh hi DEA	ABCB6 inh MLPCN	CHT inh	TNAP inh no acc	CHT inh conf	HEK293 CHT ctr
COc1ccc(/C=C2/NC(=O)CNC2=O)cc1	.	-	.	-	-	.	.	.
O=C(C[n+]1cccc(Br)c1)c1ccccc1	.	-	.	-	-6	.	18%	-
CN(CC(=O)Nc1ccc(F)c(Cl)c1)S(=O)(=O)c1ccc2c(c1)n(C)c(=O)c(=O)n2C	.	-	.	-	-	.	.	.
Cc1ccc(C)c(C(=O)COc2ncnc3ccccc23)c1	-	-	-	-	-5.2	-	42%	-
CCn1c(SCc2nnc(-c3ccccc3)o2)nc2c1c(=O)n(C)c(=O)n2C	-	.	-	.	.	-	.	.
C=CCNC(=O)c1cc(-c2cccnc2)nc2ccccc12	.	-	.	-	-	.	.	.
O=[N+]([O-])c1ncccc1OCc1ccccc1Br	.	-	.	-	-	.	.	.
O=C(O)CC1=C(Nc2ccccc2)C(=O)N(c2ccccc2)C1c1ccc(Br)cc1 (configuration not stated)	-	-	-	-	-5.9	-	25%	-
COC(=O)c1ccc(/C(O)=C(\C#N)c2nc3ccccc3s2)cc1	-	-	-	-	-6.5	-	-	-
O=C(Nc1cc(F)ccc1F)C1CCCN(c2ncnc3c2nc2n3CCCCC2)C1 (configuration not stated)	.	-	.	-	-6	.	46%	-
CCc1ccc(N(C(=O)c2csnn2)C(C(=O)NC(C)(C)CC)c2cccnc2)cc1 (configuration not stated)	-	-	-	-	-5.1	-	-	-
O/N=C/c1ccc2cccc(OCc3ccccc3)c2n1	.	-	.	-	-	.	.	.
CCc1nc2ccc(C(=O)N3CCCCC3)cn2c1N(C)CCCc1ccccc1	.	.	.	-	.	.	.	.
CC1CCCCN1C(=O)c1ccc(C(=O)Nc2ccc(F)cc2)cc1 (configuration not stated)	.	-	.	-	-6.43	.	45.0%	-
O=C1c2ccc(Cl)cc2S(=O)(=O)c2cccc(C(=O)N3CCC(Cc4ccccc4)CC3)c21	.	.	.	-	.	.	.	.
O=C(CCC(=O)N1CCN(c2ccccc2F)CC1)N1CCN(c2ccc(F)cc2)CC1	.	-	.	-	-5.4	.	69%	-
Cc1ccc(OCC(=O)NNC(=S)NC(=O)C(C)(C)C)c(Br)c1	-	-	-	-	-10.1	-	54.7%	-
COc1ccc(CCNC(=O)c2ccc(NS(=O)(=O)c3ccc4[nH]c(=O)[nH]c4c3)cc2)cc1	.	-	.	-	-	.	.	.
COc1ccc(-c2nc3ccc(C(=O)NCCCN4CCOCC4)cc3nc2-c2ccc(OC)cc2)cc1	.	-	.	-	-5.1	.	53%	-
COc1cccc(OCCNC(=O)CSc2ccc(C(F)(F)F)cc2[N+](=O)[O-])c1	-	-	-	-	-	-	.	.
COc1cc(OC)cc(C(=O)NC(C(=O)Nc2ccc3c(c2)OCO3)C(C)C)c1 (configuration not stated)	.	.	.	-	.	.	.	.
Cc1cccc(N2CCN(C(=O)C3CCN(c4ncnc5c4nc4n5CCCCC4)CC3)CC2C)c1 (configuration not stated)	.	-	.	-	-5	.	43%	-
CCN(CC(=O)Nc1cccc(OC)c1)c1ncnc2sc(C)c(C)c12	-	-	-	-	-5.5	-	69%	-
Cc1cc(/C=N\O)c(C)n1-c1ccncc1	-	-	-	-	-	-	.	.
CCCc1cc(=O)[nH]c(SCc2nc3ccccc3s2)n1	-	-	-	-	-5	-	66%	-
CCCCn1c(SCc2nnc(-c3ccccc3)o2)nc2c1c(=O)n(C)c(=O)n2C	-	-	-	-	-5.6	-	34%	-
